Source: PubChem BioAssay (The Scripps Research Institute Molecular Screening Center)
This is a sample that favours compounds with a hit; in the whole collection about 3.3% have one here.
ABHD4 inh: ABHD4 inhibitors, primary screen, biochemical, fluorescence polarization, mouse. (Lyso)-N-acylphosphatidylethanolamine lipase (Mus musculus), Q8VD66. inhibition, % at 8.92 µM. AID 720543, 2013. actives 0.54% (n = 370,000). purified mABHD4, FP-Rh probe fluorescence polarization;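 active = inhibition exceeding the mean over every tested compound plus 3 SD, cut at about 30% in these data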
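System: mouse ABHD4 enzyme, wild type / Medium: HEPES pH 7.0, NaCl, Pluronic buffer / Reagent: FP-Rh activity-based fluorescent probe / Control set: S159A mutant high control, sample median low control / Detection: fluorescence polarization with parallel and perpendicular emission, 525/598 nm / Schedule: 45 min + 60 min at 25 °C / Compound dosing: 8.92 µM, single dose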
TCR CD3 inh: inhibitors of human TCR-CD3 interaction, primary screen, biochemical, fluorescence, TAMRA-labeled TCR probe; T-cell receptor (TCR); inhibition, % at 9.4 µM; actives 0.37% (n = 360,000); AID 651800, 2012; in the data active = inhibition above about 19%;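 note: recombinant mutant TCR 2C K166C tagged with TAMRA read by polarization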
rCAG binder: binders of r(CAG) RNA repeats, primary screen, biochemical, fluorescence. r(CAG) RNA repeat, TO-PRO-1 dye displacement fluorescence. inhibition, % at 3 µM. actives 1.3% (n = 370,000). AID 651821, 2012;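 active = inhibition above the plate cutoff, the mean of all test compounds on that plate plus 3 SD, cut at about 35% in these data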;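 note: higher means more dye released from RNA so lower well fluorescence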
PRMT1 inh: PRMT1 methyltransferase inhibitors, primary screen, biochemical, fluorescence polarization; Protein arginine N-methyltransferase 1 (Homo sapiens), Q99873; recombinant PRMT1, activity-based probe fluorescence polarization; inhibition, % at 2.79 µM; actives 1.3% (n = 370,000); AID 652257, 2013;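 active = inhibition above about 21% made by adding two undisclosed values, limit read from the data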
Target sequence (Q99873 whole entry, looked up): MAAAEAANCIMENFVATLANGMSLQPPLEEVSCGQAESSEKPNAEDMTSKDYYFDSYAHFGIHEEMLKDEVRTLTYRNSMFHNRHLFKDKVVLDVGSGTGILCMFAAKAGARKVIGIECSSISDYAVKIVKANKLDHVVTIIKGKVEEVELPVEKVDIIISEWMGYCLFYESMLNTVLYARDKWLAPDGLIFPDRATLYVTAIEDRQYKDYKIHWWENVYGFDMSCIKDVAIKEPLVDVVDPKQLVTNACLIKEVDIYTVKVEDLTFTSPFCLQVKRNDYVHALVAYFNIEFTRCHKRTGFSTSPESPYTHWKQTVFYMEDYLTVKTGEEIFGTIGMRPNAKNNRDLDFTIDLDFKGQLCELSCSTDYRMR
SIAE primary: human SIAE inhibitors, primary screen, biochemical, fluorescence polarization, FP-Rh probe, 1536-well HTS; actives 0.69% (n = 370,000); AID 1053197, 2014; Sialate O-acetylesterase (Homo sapiens), Q9HAT2; inhibition, % at 9.66 µM; SIAE FP-Rh probe binding;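 active = inhibition above a cutoff: mean of compounds within the control limits plus 3 SD of those, cut at about 17% in these data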
ABHD4 confirm: ABHD4 inhibitors, retest, confirmation, biochemical, fluorescence polarization, mouse. actives 55% (n = 1,800). purified mABHD4, FP-Rh probe fluorescence polarization. inhibition, % at 8.92 µM. AID 720658, 2013. shares compounds with ABHD4 inh;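 active = mean inhibition across replicates above the hit cutoff set in the primary screen, cut at about 30% in these data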
Numbers stand for hits; n = inactive; x = no result given.

SMILES | ABHD4 inh | TCR CD3 inh | rCAG binder | PRMT1 inh | SIAE primary | ABHD4 confirm
CCC(CO)Oc1cc(NCc2ccc(C(C)(C)C)cc2)c2ncn(C(C)C)c2c1 (stereo unspecified) | 30 | n | n | n | n | 34
Cc1c(C#N)c(N)nc2c3c(sc12)NC(=O)CC3c1ccc(Cl)cc1 (stereo unspecified) | n | n | n | n | n | x
C[C@H]1c2cccc(O)c2C(=O)C2C(=O)C3(O)C(=O)C(C(N)=O)C(=O)[C@@H](N(C)C)[C@@H]3[C@@H](O)[C@@H]21 (stereo partly specified) | 41.1 | n | n | n | n | n
COC(=O)[C@H](Cc1c[nH]c2ccccc12)NCc1cccc(B(O)O)c1 | 77 | n | n | n | n | 62
Oc1cccc(C=NCc2ccccc2)c1O | 45 | 29 | n | 36 | 18 | 43
Cc1ccc(/C=N/Nc2cc(C)nc(NCc3ccccc3)n2)cc1 | 34 | n | n | n | n | 60
CC(C)OC(=O)CSc1nnc(-c2cnccn2)n1C | 116.3 | n | n | n | n | n
CC(C)(C)NC(=O)C(c1cccc2ccccc12)n1c(=O)c(-c2ccccc2)nc2ccccc21 (stereo unspecified) | n | n | n | n | n | x
Cc1ccc(C(=O)CSc2cc(C)nc(SCC(=O)c3ccccc3)n2)cc1 | n | n | n | n | n | x
Cc1cc2c(cc1C)N(C(=O)CSC1=NCCS1)C(C)(C)c1ssc(=S)c1-2 | 37 | n | n | n | n | n
CCN(CC)C(=O)CC[C@H]1CC[C@]2(CCCN(C(=O)c3ccccc3)C2)O1 | n | x | n | n | n | x
Cc1cc(OC(C)CCN2CCC(C(O)(c3ccccc3)c3ccccc3)CC2)ccc1Br (stereo unspecified) | n | x | n | n | n | x
COc1cc(C(=O)OCc2csc(CC(=O)Nc3ccccc3C)n2)ccc1OCC(C)C | 42.9 | n | n | n | n | n
Nc1ccc2c(c1)C(=O)c1ccc(N)cc1-2 | 30 | n | n | n | n | 37
O=C(/C=C/c1ccccc1)c1ccc(NC2=NCCCS2)cc1 | n | n | n | n | n | x
C/C(CC(=O)Nc1ccc(Cl)c(C(F)(F)F)c1)=N\NC(=O)c1cccc(O)c1 | n | n | n | n | n | x
Cc1c(Cc2ccccc2)c(=O)oc2c(O)c(O)ccc12 | 35 | n | n | n | n | 89
CC(C)CCNC(=O)CSc1nc2c(c(=O)[nH]1)CCC2 | n | x | x | n | n | x
Nc1[nH]n(-c2ccccc2)c(=O)c1N=Nc1ccc2ncsc2c1 | 48 | n | n | 23 | n | 65
COC(=O)[C@]12C[C@H](CC(=O)NCc3cccc4ccccc34)C(=O)N(Cc3ccco3)C1=C[C@H](C1CCCC1)O[C@@H]2C | n | x | n | n | n | x
Cc1ccc2[nH]c3c(NCc4ccccc4)ncnc3c2c1 | 41 | n | n | n | 24 | n
CC(=O)Oc1ccc(C(=O)Nc2ccccc2C(=O)Nc2cccc(C(=O)O)c2)cc1 | n | n | n | n | n | x
CCCCCCCCCCCCCCCC[N+](C)(C)CCl | 50 | n | n | n | n | n
Cc1nn(Cc2ccccc2)c2c1C(c1cccc(Cl)c1)C(C#N)=C(N)O2 (stereo unspecified) | 54 | n | n | n | n | 41
COC(=O)[C@H](CC(C)C)N1Cc2nnn(CC3CCCCC3)c2-c2cc(F)ccc2S1(=O)=O | n | x | n | n | n | x
SMILES | ABHD4 inh | TCR CD3 inh | rCAG binder | PRMT1 inh | SIAE primary | ABHD4 confirm
CC(C)(C)c1ccc(CC(=O)N2CCC2(C)C(=O)Nc2cccc3c2CCCC3)cc1 (stereo unspecified) | n | n | n | n | n | x
CCNC(=O)c1sc(=S)n(CC)c1N | n | n | n | n | n | x
COc1ccccc1NC(=O)c1ccc2nsnc2c1 | n | n | n | n | n | x
COC(=O)CCCn1cc(CN2CC=CS2(=O)=O)nn1 | n | x | n | n | n | x
CCn1c(O)c(/C=C/C=C/C=Nc2ccccc2)sc1=S | n | n | n | n | n | x
O=C(NCc1ccccc1)C1(C(=O)C2CC2)CC(c2ccccn2)=NO1 (stereo unspecified) | n | x | n | n | n | x
Cc1oc2c(cc(NS(=O)(=O)c3ccc(F)cc3)c3ccccc32)c1C(=O)O | n | n | n | n | n | x
C=CCN(c1ccccc1C(=O)O)S(=O)(=O)c1ccc(NC(=O)OC)cc1 | 35 | n | n | n | n | n
C/C(=N\Nc1nc2ccccc2[nH]1)c1ccc(N2CCOCC2)cc1 | 33 | n | n | n | n | 30
Cc1oc2c(O)c(O)ccc2c(=O)c1-c1ccccc1 | 41 | n | n | n | n | n
CCN(C(=O)c1ccc(S(C)(=O)=O)cc1)C12CC3CC(CC(C3)C1)C2 | 93 | n | n | n | n | n
C#CCNC(=O)C[C@@H]1C(=O)N(CC=C)/C2=C/CCCCC[C@]21C(=O)OCC | n | x | n | n | n | x
Cc1cc(C(=O)O)cc(S(=O)(=O)Nc2ccccc2C(=O)NC(C)c2ccccc2)c1C (stereo unspecified) | 34 | n | n | n | n | n
CCn1c2ccccc2c2cc(NC(=O)c3cc4c(C)nn(-c5ccccc5)c4s3)ccc21 | n | x | n | n | n | x
CC(=O)Nc1nc2ncccn2c1-c1ccc(F)c(F)c1 | n | x | n | n | n | x
COc1cc(/C=C/c2sc3ccccc3[n+]2CCCS(=O)(=O)[O-])ccc1O | n | n | n | n | n | x
CC1CCN(c2ccc(C(=O)O)cc2NS(=O)(=O)c2ccccc2)CC1 | 37 | x | n | n | n | 39
O=C(NC1CCCCN(Cc2cccc(Cl)c2)C1=O)c1ccc(COc2ccccc2)cc1 (stereo unspecified) | n | x | n | n | n | x
CN(C)c1ccc(O)c2c1CC1CC3[C@@H](N(C)C)C(=O)C(C(N)=O)C(=O)[C@]3(O)C(=O)C1C2=O (stereo partly specified) | 61.1 | n | n | n | n | n
CN1CCN(C2=C(Cl)C(=O)c3ccccc3C2=O)CC1 | 37 | n | n | n | n | 32
Nc1[nH]n(-c2ccccc2)c(=O)c1N=Nc1ccccc1 | n | n | n | n | n | x
CCn1c2ccccc2c2cc(C=Nn3c(-c4ccccn4)n[nH]c3=S)ccc21 | n | x | n | n | n | x
Cc1csc(=O)n1CCC(=O)OCC(=O)Nc1cc([N+](=O)[O-])ccc1Cl | 55.6 | n | n | n | n | n
Cc1cc(C)cc(C(=O)OCCN(C)C2CN(Cc3cn(Cc4ccccc4C(F)(F)F)nn3)S(=O)(=O)C2)c1 (stereo unspecified) | n | x | n | n | n | x
COc1ccc(Cl)cc1NC(=O)CSc1nc(NS(=O)(=O)c2ccccc2)cc(=O)[nH]1 | n | n | n | n | n | x
CCN(CC)S(=O)(=O)c1ccc(O)c(C(=O)OCC(=O)NC23CC4CC(CC(C4)C2)C3)c1 | n | n | n | n | n | x
COc1cc(/C=N/Nc2cccc3cccnc23)cc(OC)c1O | 32 | n | n | n | n | 33
